Measured values as given in article PMC6203112 (International Journal of Chronic Obstructive Pulmonary …, 2018).
Marks after values point to notes of the source that are not given here.

Assays:
[1] = Study 1 Part 1: single ascending dose PK via SDDPI; type: in vivo; conditions: human, plasma, inhaled
Method in brief: (§1)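 Blood was collected in lithium heparin, chilled on ice, and centrifuged at 2,000 ×g for 15 min at ~4°C. Plasma was stabilised with 1 M citric acid (100 µL per 1 mL plasma) and stored at ≤−65°C. After solid-phase extraction, samples were assayed by validated LC-MS/MS with heated electrospray and a deuterated internal standard (LLOQ 10 pg/mL). PK parameters were derived non-compartmentally.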

[2] = Study 1 Part 1: adverse events after single doses via SDDPI; type: in vivo, human
Method in brief: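 Study 1 Part 1 used a crossover design in healthy men aged 18–55. Single inhaled doses of test compound (20–2,000 µg) or matching placebo were given via a capsule-based single-dose dry-powder inhaler. Investigators recorded each AE and its relation to study medication. Counts are number (%) of the safety population, defined as randomized subjects receiving at least one dose.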

[3] = Study 2 Part 2: repeat ascending dose; type: in vivo, human; conditions: MDDPI; for Racc / CL/F / AUC(0-t): geometric mean (% CV); for AUC(0-t) / Tmax: human, plasma, inhaled; for Tmax: median (range)
Method in brief: as §1

CS(=O)(=O)Nc1ccc(C(=O)O[C@@H](Cc2c(Cl)c[n+]([O-])cc2Cl)c2ccc(OC(F)F)c(OCC3CC3)c2)cc1OCC1CC1 [CHF6001]
half-life ([1]; 200 ug): 30.1 h
AUC(0-t) ([1]; 400 ug): 5.38 ng·h/mL
Cmax ([1]; 400 ug): 0.195 ng/mL
half-life ([1]; 400 ug): 45.3 h
AUC(0-t) ([1]; 800 ug): 10.6 ng·h/mL
Cmax ([1]; 800 ug): 0.432 ng/mL
half-life ([1]; 800 ug): 26.3 h
AUC(0-t) ([1]; 1600 µg): 18 ng·h/mL
Cmax ([1]; 1600 µg): 0.73 ng/mL
half-life ([1]; 1600 µg): 27.4 h
AUC(0-t) ([1]; 2000 µg): 25.6 ng·h/mL
Cmax ([1]; 2000 µg): 0.983 ng/mL
half-life ([1]; 2000 µg): 37.3 h
AE considered related to study medication ([2]; single dose 20 µg, N=8): 0 Number (%) of subjects
AE leading to death ([2]; single dose 20 µg, N=8): 0 Number (%) of subjects
AE leading to withdrawal ([2]; single dose 20 µg, N=8): 0 Number (%) of subjects
At least one AE ([2]; single dose 20 µg, N=8): 1 (12.5) Number (%) of subjects
At least one SAE ([2]; single dose 20 µg, N=8): 0 Number (%) of subjects
Severe AE ([2]; single dose 20 µg, N=8): 0 Number (%) of subjects
AE considered related to study medication ([2]; single dose 100 µg, N=8): 0 Number (%) of subjects
AE leading to death ([2]; single dose 100 µg, N=8): 0 Number (%) of subjects
AE leading to withdrawal ([2]; single dose 100 µg, N=8): 0 Number (%) of subjects
At least one AE ([2]; single dose 100 µg, N=8): 0 Number (%) of subjects
At least one SAE ([2]; single dose 100 µg, N=8): 0 Number (%) of subjects
Severe AE ([2]; single dose 100 µg, N=8): 0 Number (%) of subjects
AE considered related to study medication ([2]; single dose 200 µg, N=8): 0 Number (%) of subjects
AE leading to death ([2]; single dose 200 µg, N=8): 0 Number (%) of subjects
AE leading to withdrawal ([2]; single dose 200 µg, N=8): 1 (12.5) Number (%) of subjects
At least one AE ([2]; single dose 200 µg, N=8): 3 (37.5) Number (%) of subjects
At least one SAE ([2]; single dose 200 µg, N=8): 0 Number (%) of subjects
Severe AE ([2]; single dose 200 µg, N=8): 0 Number (%) of subjects
AE considered related to study medication ([2]; single dose 400 µg, N=7): 0 Number (%) of subjects
AE leading to death ([2]; single dose 400 µg, N=7): 0 Number (%) of subjects
AE leading to withdrawal ([2]; single dose 400 µg, N=7): 0 Number (%) of subjects
At least one AE ([2]; single dose 400 µg, N=7): 2 (28.6) Number (%) of subjects
At least one SAE ([2]; single dose 400 µg, N=7): 0 Number (%) of subjects
Severe AE ([2]; single dose 400 µg, N=7): 0 Number (%) of subjects
AE considered related to study medication ([2]; single dose 800 µg, N=7): 0 Number (%) of subjects
AE leading to death ([2]; single dose 800 µg, N=7): 0 Number (%) of subjects
AE leading to withdrawal ([2]; single dose 800 µg, N=7): 0 Number (%) of subjects
At least one AE ([2]; single dose 800 µg, N=7): 3 (42.9) Number (%) of subjects
At least one SAE ([2]; single dose 800 µg, N=7): 0 Number (%) of subjects
Severe AE ([2]; single dose 800 µg, N=7): 0 Number (%) of subjects
AE considered related to study medication ([2]; single dose 1,600 µg, N=7): 0 Number (%) of subjects
AE leading to death ([2]; single dose 1,600 µg, N=7): 0 Number (%) of subjects
AE leading to withdrawal ([2]; single dose 1,600 µg, N=7): 0 Number (%) of subjects
At least one AE ([2]; single dose 1,600 µg, N=7): 2 (28.6) Number (%) of subjects
At least one SAE ([2]; single dose 1,600 µg, N=7): 0 Number (%) of subjects
Severe AE ([2]; single dose 1,600 µg, N=7): 0 Number (%) of subjects
AE considered related to study medication ([2]; single dose 2,000 µg, N=6): 0 Number (%) of subjects
AE leading to death ([2]; single dose 2,000 µg, N=6): 0 Number (%) of subjects
AE leading to withdrawal ([2]; single dose 2,000 µg, N=6): 0 Number (%) of subjects
At least one AE ([2]; single dose 2,000 µg, N=6): 0 Number (%) of subjects
At least one SAE ([2]; single dose 2,000 µg, N=6): 0 Number (%) of subjects
Severe AE ([2]; single dose 2,000 µg, N=6): 0 Number (%) of subjects
Racc ([3]; 1,200 µg BID, Day 14, N=9): 6.66 (38.4)
CL/F ([3]; 1,200 µg BID, Day 14, n=8): 588 (50.7) ^a mL/min
CL/F ([3]; 2,000 µg BID, Day 14, N=9): 652 (39.0) mL/min
Racc ([3]; 2,000 µg BID, Day 14, N=9): 6.28 (19.5)
CL/F ([3]; 2,400 µg BID, Day 14, n=8): 646 (37.0) ^a mL/min
Racc ([3]; 2,400 µg BID, Day 14, n=8): 5.47 (36.6) ^a
AUC(0-t) ([3]; 1200 µg, AUC0–12 h, 1,200 µg BID, Day 14, N=9): 34 ng·h/mL
Tmax ([3]; 1200 µg, tmax, 1,200 µg BID, Day 14, N=9): 1.6 h
AUC(0-t) ([3]; 2000 µg, AUC0–12 h, 2,000 µg BID, Day 14, N=9): 51.1 ng·h/mL
Tmax ([3]; 2000 µg, tmax, 2,000 µg BID, Day 14, N=9): 1.5 h
AUC(0-t) ([3]; 2400 µg, AUC0–12 h, 2,400 µg BID, Day 14, n=8): 61.9 ng·h/mL
Tmax ([3]; 2400 µg, tmax, 2,400 µg BID, Day 14, n=8): 2.3 h
